# Source: PMC11900868 (Science Advances, 2025)
# Test system: CCl4-induced liver fibrosis mice
# Test: Res treatment of CCl4-induced liver fibrosis, histology and immunohistochemistry
# Type: in vivo, male Balb/c mice
# Conditions: CCl4 10 weeks then discontinued; 10 mg/kg intraperitoneal twice a week
# Outline: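 Fibrosis induced in male Balb/c mice by intraperitoneal 20% CCl4 in olive oil twice weekly: 0.1 ml week 1, 0.15 ml week 2, 0.2 ml thereafter. After 10 weeks, CCl4 stopped and resveratrol given intraperitoneally at 10 mg/kg twice weekly for 1 or 3 weeks. Liver sections stained with H&E and Sirius red, plus α-SMA and FAP immunostaining. Percent positive area quantified; mean ± SD, ANOVA.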
structure (smiles),measurement,value
"Oc1ccc(/C=C/c2cc(O)cc(O)c2)cc1 [Res, resveratrol]","fibrotic tissue, HSCs activation and FAP expression after 1 week of treatment","significant reduction in fibrotic tissue, HSCs activation, and FAP expression levels"
same,"fibrotic tissue, HSCs activation and FAP expression after 3 weeks of treatment",all parameters approached normal levels
